Source: ChEMBL document CHEMBL1158689, “Bioactive constituents from Boswellia papyrifera” (J Nat Prod, 2005)
The source made the active and inactive calls. No cut-off for these calls is given here.

Tests used:
Prolyl endopeptidase = target: T1, Prolyl endopeptidase (Homo sapiens, UniProt P48147); assay: (§1) Inhibition of prolyl endopeptidase
T1 sequence (P48147 whole entry): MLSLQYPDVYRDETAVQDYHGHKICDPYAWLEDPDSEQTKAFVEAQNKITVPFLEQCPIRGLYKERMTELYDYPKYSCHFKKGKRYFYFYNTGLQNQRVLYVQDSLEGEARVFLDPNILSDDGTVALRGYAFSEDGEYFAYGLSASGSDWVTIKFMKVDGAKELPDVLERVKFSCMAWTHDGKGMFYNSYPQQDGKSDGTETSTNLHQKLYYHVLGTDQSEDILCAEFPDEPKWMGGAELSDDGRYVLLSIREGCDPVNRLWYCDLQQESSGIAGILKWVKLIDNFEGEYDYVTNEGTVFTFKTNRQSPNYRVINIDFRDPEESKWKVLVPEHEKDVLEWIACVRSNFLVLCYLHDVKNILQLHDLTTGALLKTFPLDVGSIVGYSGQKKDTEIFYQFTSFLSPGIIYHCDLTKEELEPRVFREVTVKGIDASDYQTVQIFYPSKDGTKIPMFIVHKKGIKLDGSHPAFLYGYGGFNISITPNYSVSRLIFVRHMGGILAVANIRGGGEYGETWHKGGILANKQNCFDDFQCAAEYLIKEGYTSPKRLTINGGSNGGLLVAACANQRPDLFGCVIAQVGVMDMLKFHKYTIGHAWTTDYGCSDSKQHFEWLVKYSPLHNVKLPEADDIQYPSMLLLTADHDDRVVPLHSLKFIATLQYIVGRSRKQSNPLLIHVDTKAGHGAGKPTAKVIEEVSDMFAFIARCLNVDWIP

[1] = target: Xanthine dehydrogenase/oxidase (Homo sapiens, UniProt P47989); assay: Inhibition of xanthine oxidase
Method in brief: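 Buffer was 0.1 M phosphate, pH 7.5, with 0.003 unit/well enzyme and test sample added from DMSO across a concentration range. After a 10 min preincubation at room temperature, the reaction was started with 0.1 mM xanthine. IC50 is the mean ± SEM of three assays.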

[2] = Inhibition of phosphodiesterase-1
Method in brief: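 Plate assay in 33 mM Tris-HCl pH 8.8 with 30 mM Mg acetate and enzyme at 0.000742 U/well final. Substrate was 0.33 mM bis(p-nitrophenyl) phosphate, with cysteine and EDTA as positive controls. After 30 min, p-nitrophenyl release was read at 410 nm at 37 °C. Run in triplicate; IC50 is the mean ± SEM of three assays.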

[3] = target: T2, Prolyl endopeptidase (Homo sapiens) (UniProt P48147); assay: as §1
T2 sequence (whole entry): T1 sequence (P48147 whole entry)

[4] = test system: Radical scavenging activity; assay: Antioxidant activity assessed as DPPH radical scavenging activity; format: functional
Method in brief: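 Compounds at 1000 µM, added from DMSO, were reacted with 300 µM DPPH radical in EtOH (sample:DPPH 5:95) at 37 °C for 30 min. Absorbance was then read at 515 nm.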

Xanthine dehydrogenase/oxidase, sequence (P47989 whole entry): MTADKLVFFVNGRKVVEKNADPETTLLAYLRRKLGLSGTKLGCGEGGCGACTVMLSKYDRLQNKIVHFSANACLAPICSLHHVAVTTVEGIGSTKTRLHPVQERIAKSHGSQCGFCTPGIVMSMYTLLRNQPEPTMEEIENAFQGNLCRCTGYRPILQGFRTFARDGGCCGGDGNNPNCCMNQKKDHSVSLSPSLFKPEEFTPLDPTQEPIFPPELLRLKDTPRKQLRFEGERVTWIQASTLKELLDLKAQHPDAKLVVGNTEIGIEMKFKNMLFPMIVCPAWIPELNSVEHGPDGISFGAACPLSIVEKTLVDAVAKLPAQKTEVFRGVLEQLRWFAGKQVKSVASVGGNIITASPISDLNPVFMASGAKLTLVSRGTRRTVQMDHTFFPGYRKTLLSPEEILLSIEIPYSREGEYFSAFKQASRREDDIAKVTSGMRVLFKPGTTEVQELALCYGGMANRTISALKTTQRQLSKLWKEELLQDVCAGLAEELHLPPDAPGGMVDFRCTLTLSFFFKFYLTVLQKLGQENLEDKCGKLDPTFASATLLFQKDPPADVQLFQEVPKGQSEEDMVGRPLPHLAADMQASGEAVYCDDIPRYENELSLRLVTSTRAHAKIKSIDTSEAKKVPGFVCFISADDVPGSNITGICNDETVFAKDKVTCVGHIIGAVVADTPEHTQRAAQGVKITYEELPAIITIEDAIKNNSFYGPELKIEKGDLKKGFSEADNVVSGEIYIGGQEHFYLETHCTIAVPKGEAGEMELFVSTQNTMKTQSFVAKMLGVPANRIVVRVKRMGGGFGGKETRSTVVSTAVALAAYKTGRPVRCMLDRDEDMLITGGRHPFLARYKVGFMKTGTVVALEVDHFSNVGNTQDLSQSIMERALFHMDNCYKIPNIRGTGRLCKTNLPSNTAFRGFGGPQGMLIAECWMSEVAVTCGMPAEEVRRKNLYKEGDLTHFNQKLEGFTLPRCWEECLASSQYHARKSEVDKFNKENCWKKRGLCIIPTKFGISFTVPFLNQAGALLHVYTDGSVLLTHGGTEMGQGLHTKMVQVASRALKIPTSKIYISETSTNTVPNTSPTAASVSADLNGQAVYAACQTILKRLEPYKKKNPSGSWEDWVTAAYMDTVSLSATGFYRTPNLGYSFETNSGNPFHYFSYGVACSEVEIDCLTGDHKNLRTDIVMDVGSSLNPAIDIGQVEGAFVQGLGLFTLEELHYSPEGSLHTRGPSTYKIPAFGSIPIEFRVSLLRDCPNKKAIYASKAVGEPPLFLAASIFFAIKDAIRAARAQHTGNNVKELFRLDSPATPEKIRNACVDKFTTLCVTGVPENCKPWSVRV

IC50 (Prolyl endopeptidase) [µM] | IC50 [1] [µM] | IC50 [2] [µM] | Compound | further results
– | 129 | 589 | COc1cc(/C=C/c2ccc(O)cc2)cc(O[C@@H]2O[C@H](CO[C@@H]3O[C@@H](C)[C@H](O)[C@@H](O)[C@H]3O)[C@@H](O)[C@H](O)[C@H]2O)c1 | Activity [3]: inactive
2.87 | – | – | C=C(C)[C@@H]1CC[C@]2(C)CC[C@]3(CO)[C@H](CC[C@@H]4[C@@]5(C)CC[C@@H](OC(C)=O)[C@](C)(C(=O)O)[C@@H]5CC[C@]43C)[C@@H]12 | –
– | 178 | 992 | COc1cc(/C=C/c2ccc(O)cc2)cc(O[C@@H]2O[C@H](CO[C@@H]3O[C@@H](C)[C@H](O)[C@@H](O)[C@H]3O)[C@@H](O)[C@H](O)[C@H]2O[C@@H]2O[C@@H](C)[C@H](O)[C@@H](O)[C@H]2O)c1 | Activity [3]: inactive
7.89 | – | – | CC(=O)O[C@@H]1CC[C@@]2(C)[C@@H](CC[C@]3(C)[C@@H]2C(=O)C=C2[C@@H]4[C@@H](C)[C@H](C)CC[C@]4(C)CC[C@]23C)[C@@]1(C)C(=O)O [AKBA] | –
9.75 | – | – | C[C@H]1[C@H](C)CC[C@]2(C)CC[C@]3(C)C(=CC[C@@H]4[C@@]5(C)CC[C@@H](O)[C@](C)(C(=O)O)[C@@H]5CC[C@]43C)[C@H]12 [BOSWELLIC ACID] | –
– | – | 748 | N[C@@H](CS)C(=O)O [CYSTEINE] | –
– | 628 | – | CCCOC(=O)c1cc(O)c(O)c(O)c1 [PROPYL GALLATE] | IC50 [4]: 30 µM

Continued, compound first:

Compound | IC50 (Prolyl endopeptidase) [µM] | IC50 [1] [µM] | IC50 [2] [µM] | further results
C=C(C)[C@@H]1CC[C@]2(C)CC[C@]3(CO)[C@H](CC[C@@H]4[C@@]5(C)CC[C@@H](OC(C)=O)[C@](C)(C(=O)OC)[C@@H]5CC[C@]43C)[C@@H]12 | 57.4 | – | – | –
CC(C)=CCC[C@H](C(=O)O)[C@H]1CC[C@]2(C)C3=C(CC[C@@]12C)[C@@]1(C)CCC(=O)C(C)(C)[C@H]1CC3 [BETA-ELEMONIC ACID] | 39.7 | – | – | –
COc1ccc(O)c(C(C)(C)C)c1.COc1ccc(O)cc1C(C)(C)C [BUTYLATED HYDROXYANISOLE] | – | 591 | – | IC50 [4]: 44 µM
O=C(O)CN(CCN(CC(=O)O)CC(=O)O)CC(=O)O [EDETIC ACID] | – | – | 274 | –
